# Active and inactive are the calls of the source. Unless noted, no stated cut-off is given here; in the data, active means inhibition above about 30%; inactive means the rest.
# Columns and labels:
# [1] = SK-BR-3 cell growth inhibitors, pilot screen, 24 h, human (AID 572;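 active means viability at or below 10% of carrier control in both of two separate runs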;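 further: compound exposure lasted between 18 and 24 h rather than exactly 24 h; 100% = carrier-treated control wells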); details: SK-BR-3 viability, CellTiter-Glo luminescence, at 10 µM, stronger effect = lower value
# [2] = HUVEC growth inhibition – cell-based, human, primary screen (AID 575;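 active means viability at or below 30% in both replicate assays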;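 further: 100% = median of untreated cell wells with 0.1% DMSO on each plate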); details: HUVEC proliferation, CellTiter-Glo luminescence, 72 h; at 10 µM; stronger effect = lower value
# How it was run: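 Test system: primary human umbilical vein endothelial cells; medium: endothelial basal medium with 2% FBS plus growth supplements; dosing: 10 µM compound only; times: 72 h treatment at 37 °C; signal: CTG luminescence; read-out: % viability relative to median vehicle-well signal on each plate; control set: vehicle and MePR control wells; plate: 384-well, collagen-coated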
# [3] = growth inhibitors of H69AR lung tumor, primary screen, human, duplicate replicates (AID 580;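 active means viability at or under a set limit in both replicates, limit being median viability minus 3 SD, cut at about 48% in these data, passing the limit was not always enough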;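 further: 100% = mean luminescence of untreated wells and 0% = no signal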); details: H69AR lung tumor cells viability, ATP luminescence, 72 h; at 10 µM; stronger effect = lower value
# [4] = reversal of MRP1-mediated doxorubicin resistance, pilot screen, H69AR cells, doxorubicin co-treatment (AID 601;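 active means viability loss from added drug above about 55%, and viability with drug at most 40%, in both replicates, limit read from the data, passing the limit was not always enough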); details: CellTiter-Glo, 72 h, at 10 µM; for differential viability (reversal): stronger effect = higher value
# [5] = 384-well plate pilot, post-Golgi transport modulator project, inhibition of yeast transport mutant growth (AID 636; in the data active means inhibition above about 31%); details: absorbance 615 nm, about 18 h, stronger effect = higher value
# [6] = growth suppression of yeast trafficking mutant, preliminary HTS, modulators of trafficking downstream of Golgi apparatus project, 1536-format plate, OD 615 nm (AID 637); details: yeast transport mutant growth, absorbance 615 nm, 18 h; stronger effect = higher value
# [7] = H69AR cells + 2 uM doxorubicin, measured here: viability with 2 uM doxorubicin, stronger effect = lower value
# [8] = H69AR cells, compound alone cytotoxicity
Compound,viability [1],viability [2],viability [3],differential viability (reversal) ([4]; H69AR cells + 2 uM doxorubicin),"viability [4, 7]","viability [4, 8]",inhibition [5],inhibition [6]
NS(=O)(=O)c1ccc(CCNC(=O)CCC2COc3ccccc3O2)cc1 (stereo unspecified),90% (inactive),105% (inactive),95.8% (inactive),8.33% (inactive),87.5%,95.8%,-5.62% (inactive),0.16% (inactive)
CCN(CC)CCOC(=O)c1ccc(NC(=O)COc2cc(=O)n(CC)c3ccccc23)cc1,103% (inactive),98.3% (inactive),109% (inactive),26.6% (inactive),82.1%,109%,-2.86% (inactive),-10% (inactive)
COC(=O)c1ccc(CSc2nc3ccccc3s2)o1,101% (inactive),88.7% (inactive),85% (inactive),-19.3% (inactive),104%,85%,-4.93% (inactive),-3.09% (inactive)
COc1cccc(NC(=O)N(CCCN2CCOCC2)C(C)c2cc3cccc(OC)c3o2)c1 (stereo unspecified),65% (inactive),99.9% (inactive),93.2% (inactive),-3.43% (inactive),96.6%,93.2%,-8.08% (inactive),-0.55% (inactive)
CC(C)(C)n1ncc2c(=O)n(CC(=O)NCc3ccccc3)cnc21,90% (inactive),54.7% (inactive),15.5% (active),-48.5% (inactive),63.9%,15.5%,-1.2% (inactive),-1.27% (inactive)
Cc1noc(C)c1CSc1nc2ccccc2s1,82% (inactive),80.8% (inactive),67.8% (inactive),-3.12% (inactive),70.9%,67.8%,-1.43% (inactive),-4.1% (inactive)
c1ccc(-c2oc3ncnc(NCCN4CCOCC4)c3c2-c2ccccc2)cc1,90% (inactive),58.8% (inactive),73.3% (inactive),40.4% (inactive),32.9%,73.3%,-0.52% (inactive),-4.1% (inactive)
O=C(O)CSc1ncn[nH]1,87% (inactive),102% (inactive),109% (inactive),0.37% (inactive),108%,109%,-6.58% (inactive),6.73% (inactive)
O=S(=O)(c1cccc2c(S(=O)(=O)N3CCCC3)cccc12)N1CCCC1,72% (inactive),107% (inactive),93.5% (inactive),5.26% (inactive),88.2%,93.5%,-9.18% (inactive),-0.55% (inactive)
Cc1cccn2c(=O)c3cc(C#N)c(=NC(=O)c4ccncc4)n(Cc4ccco4)c3nc12,110% (inactive),64.1% (inactive),67% (inactive),15.3% (inactive),51.7%,67%,-1.58% (inactive),7.74% (inactive)
OC[C@H]1O[C@@H](n2cnc3c(NC4CCCC4)ncnc32)[C@H](O)[C@@H]1O,113% (inactive),57.6% (inactive),74.9% (inactive),-18.2% (inactive),93%,74.9%,0.52% (inactive),-5% (inactive)
O=C(NC1CCCCCC1)c1cc(S(=O)(=O)N2CCC3(CC2)OCCO3)ccc1F,106% (inactive),98.2% (inactive),88.3% (inactive),-4.04% (inactive),92.4%,88.3%,0.27% (inactive),3.27% (inactive)
Cc1cc(C)n(Cc2cc(C)c(Cn3nc(C)cc3C)cc2C)n1,99% (inactive),101% (inactive),106% (inactive),12.2% (inactive),93.9%,106%,-4.73% (inactive),1.64% (inactive)
Cc1nn(Cc2ccccc2)c(C)c1NC(=O)c1cc(-c2ccco2)on1,103% (inactive),108% (inactive),102% (inactive),19.6% (inactive),82.6%,102%,-5.6% (inactive),-0.55% (inactive)
CCOC(=O)c1sc(NC(=O)CSc2ncn(-c3ccccc3)n2)nc1C,109% (inactive),97.5% (inactive),82.9% (inactive),-5.19% (inactive),88.1%,82.9%,-7.95% (inactive),3.09% (inactive)
CCOC(=O)c1cc(CC)sc1NC(=O)COC,104% (inactive),89.4% (inactive),88.8% (inactive),2.66% (inactive),86.2%,88.8%,-7.07% (inactive),0.18% (inactive)
CCn1c(SCC(=O)c2ccc(C)cc2)nnc1-c1ccoc1C,89% (inactive),114% (inactive),108% (inactive),8.75% (inactive),99.2%,108%,-5.14% (inactive),0.36% (inactive)
COc1ccc2c(c1)c(CC(=O)O)c(C)n2C(=O)c1ccc(Cl)cc1,99% (inactive),69.3% (inactive),95.6% (inactive),3.25% (inactive),92.3%,95.6%,-4.16% (inactive),0.5% (inactive)
CCCS(=O)(=O)N1CCCC(C(=O)NC(C)c2ccc3c(c2)OCCO3)C1 (stereo unspecified),79% (inactive),71.3% (inactive),93.9% (inactive),6.12% (inactive),87.8%,93.9%,-2.34% (inactive),0.49% (inactive)

Compound,viability [1],viability [2],viability [3],differential viability (reversal) ([4]; H69AR cells + 2 uM doxorubicin),"viability [4, 7]","viability [4, 8]",inhibition [5],inhibition [6]
COC(=O)CSc1nnc(CSc2nc(C)cc(C)n2)n1Cc1ccco1,81% (inactive),104% (inactive),99.8% (inactive),24.3% (inactive),75.5%,99.8%,-4.53% (inactive),-7.27% (inactive)
Cc1oc2cc3c(C(=O)OCCN(C)C)c(C)oc3cc2c1C(=O)OCCN(C)C,92.5% (inactive),72.2% (inactive),90.4% (inactive),-16.8% (inactive),107%,90.4%,-3.95% (inactive),-10% (inactive)
O=C(NCc1cccnc1)/C(=N\O)c1ccccc1,73% (inactive),111% (inactive),98.8% (inactive),13.2% (inactive),85.6%,98.8%,-6.08% (inactive),-3.82% (inactive)
Cc1cc(NS(=O)(=O)c2ccc(N)cc2)no1,111% (inactive),98.9% (inactive),88.9% (inactive),-12.6% (inactive),101%,88.9%,1.56% (inactive),-3.5% (inactive)
CCc1nnc(NC(=O)CSc2nc(-c3ccc(OC)cc3)ns2)s1,110% (inactive),101% (inactive),93.1% (inactive),-0.64% (inactive),93.7%,93.1%,-5.07% (inactive),0.91% (inactive)
COc1ccc(S(=O)(=O)NCCCN2CCOCC2)c2ccccc12,102% (inactive),101% (inactive),86.8% (inactive),5.68% (inactive),81.1%,86.8%,-6.53% (inactive),-0.18% (inactive)
CN(C(=O)c1ccccn1)c1nnc(-c2cccnc2)s1,97% (inactive),90.6% (inactive),111% (inactive),17.8% (inactive),93.5%,111%,-5.07% (inactive),-2.26% (inactive)
CCOc1cc(C2C(C#N)=C(N)Oc3n[nH]c(CC)c32)ccc1OCCN1CCOCC1 (stereo unspecified),87% (inactive),95.6% (inactive),110% (inactive),11% (inactive),99%,110%,0.27% (inactive),0.32% (inactive)
O=C1CCc2cc(OCCCCc3nnnn3C3CCCCC3)ccc2N1,98% (inactive),78.6% (inactive),101% (inactive),13% (inactive),88.2%,101%,1.82% (inactive),-4% (inactive)
CC(=O)OC(C(=O)NC1CCCCC1)c1ccncc1 (stereo unspecified),88% (inactive),98% (inactive),109% (inactive),21.3% (inactive),87.7%,109%,-0.14% (inactive),-0.48% (inactive)
O=S(=O)(c1ccc2c(c1)OCCO2)N1CCC(n2nnc3cc(F)ccc32)CC1,91% (inactive),74.8% (inactive),84.2% (inactive),-5.86% (inactive),90.1%,84.2%,-9.04% (inactive),-1.77% (inactive)
CC1=C(C(=O)Nc2ccccc2C)C2(CCCC2)C(C(N)=O)C(=O)N1 (stereo unspecified),114% (inactive),81.7% (inactive),90% (inactive),1.6% (inactive),88.4%,90%,0.96% (inactive),0% (inactive)
COCCNC(=O)CN1CCC(NC(=O)Nc2ccc(C(F)(F)F)cc2)CC1,92% (inactive),96.5% (inactive),102% (inactive),8.66% (inactive),93.5%,102%,-5.54% (inactive),0.55% (inactive)
O=C1C(CCS(=O)c2ccccc2)C(=O)N(c2ccccc2)N1c1ccccc1 (stereo unspecified),112% (inactive),84.5% (inactive),96.6% (inactive),7.85% (inactive),88.7%,96.6%,0.65% (inactive),10.7% (inactive)
Cc1cc(C)c(NC2=NCC(=O)N2C2CCCCC2)c(C)c1,106% (inactive),107% (inactive),86.3% (inactive),-5.14% (inactive),91.5%,86.3%,-7.53% (inactive),-3.09% (inactive)
COc1ccccc1CNC(=O)C(C)NS(=O)(=O)c1ccccc1 (stereo unspecified),113% (inactive),106% (inactive),87.1% (inactive),-11% (inactive),98.1%,87.1%,-7.4% (inactive),-0.73% (inactive)
c1cc(C(c2nnnn2C2CCCC2)N2CCOCC2)ccn1 (stereo unspecified),96.5% (inactive),104% (inactive),91.9% (inactive),-0.285% (inactive),92.2%,91.9%,-8.22% (inactive),0.16% (inactive)
COc1ccccc1N1CCN(C(CNS(=O)(=O)c2cc(F)ccc2F)c2cccnc2)CC1 (stereo unspecified),95% (inactive),110% (inactive),92.8% (inactive),2.69% (inactive),90.2%,92.8%,-2.97% (inactive),4% (inactive)

# — PubChem BioAssay
